Laboratory results taken from ChEMBL document CHEMBL4359877, “Identification of benzothiazinones containing an oxime functional moiety as new anti-tuberculosis agents” (Eur J Med Chem, 2019).
Converted amounts (≈) assume the structure as drawn.

Legend:
[1] = tested on: Mycobacterium tuberculosis; experiment: Antimycobacterial activity against Mycobacterium tuberculosis H37Rv ATCC 27294 assessed as reduction in bacterial cell growth incubated for 7 days by microplate alamar blue assay; assay type: functional; details: H37Rv ATCC 27294, 168 h
Summary of the method: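 MABA: H37Rv or clinical MDR isolates (resistant to INH and RFP, Beijing Chest Hospital patients) grown to late log phase in 7H9 with glycerol, Tween 80 and ADC, washed, filtered and frozen. Two-fold compound dilutions with 2 × 10⁵ CFU per well, 37 °C; Alamar blue plus Tween 80 added on day 7, fluorescence (ex 530/em 590) read after 16–24 h. MIC = lowest concentration giving ≥90% fluorescence reduction versus mean of bacterium-only controls; RIF and INH as positive controls.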

[2] = Cytotoxicity against African green monkey Vero cells assessed as reduction in cell viability; assay type: cell-based; details: chlorocebus sabaeus

| SMILES | MIC90 [1] [mg/L] | CC50 [2] [mg/L] |
| --- | --- | --- |
| CCO/N=C(\C)CN1CCN(c2nc(=O)c3cc(C(F)(F)F)cc([N+](=O)[O-])c3s2)CC1 | < 0.016 | > 64 |
| C/C(CN1CCN(c2nc(=O)c3cc(C(F)(F)F)cc([N+](=O)[O-])c3s2)CC1)=N\OCc1ccccc1 | < 0.016 | > 64 |
| CCON=C1CCC(CN2CCN(c3nc(=O)c4cc(C(F)(F)F)cc([N+](=O)[O-])c4s3)[C@@H](C)C2)CC1 (stereo not given in full) | < 0.016 | > 64 |
| CON=C1CCC(CN2CCN(c3nc(=O)c4cc(C(F)(F)F)cc([N+](=O)[O-])c4s3)C[C@@H]2C)CC1 (stereo not given in full) | < 0.016 | > 64 |
| CO/N=C(\C)CCN1CCN(c2nc(=O)c3cc(C(F)(F)F)cc([N+](=O)[O-])c3s2)CC1 | < 0.016 | > 64 |
| CON=C1CCC(CN2CCN(c3nc(=O)c4cc(C(F)(F)F)cc([N+](=O)[O-])c4s3)C[C@H]2C)CC1 (stereo not given in full) | < 0.016 | > 64 |
| CON=C1CCC(CN2CCN(c3nc(=O)c4cc(C(F)(F)F)cc([N+](=O)[O-])c4s3)[C@@H](C)C2)CC1 (stereo not given in full) | < 0.016 | > 64 |
| CCO/N=C(\C)CN1CCC2(CCN(c3nc(=O)c4cc(C(F)(F)F)cc([N+](=O)[O-])c4s3)CC2)C1 | 0.029 (≈ 0.0565 µM) | – |
| CCON=C1CCC(CN2CCN(c3nc(=O)c4cc(C(F)(F)F)cc([N+](=O)[O-])c4s3)C[C@H]2C)CC1 (stereo not given in full) | < 0.016 | > 64 |
| CON=C1CC(CN2CCN(c3nc(=O)c4cc(C(F)(F)F)cc([N+](=O)[O-])c4s3)CC2C)C1 (stereo not given) | 0.056 (≈ 0.115 µM) | – |
| C/C(CCN1CCC2(CCN(c3nc(=O)c4cc(C(F)(F)F)cc([N+](=O)[O-])c4s3)CC2)C1)=N/OCc1ccccc1 | 0.119 (≈ 0.202 µM) | – |
| CO/N=C(\C)CN1CCC2(CCN(c3nc(=O)c4cc(C(F)(F)F)cc([N+](=O)[O-])c4s3)CC2)C1 | 0.085 (≈ 0.17 µM) | – |
| CO/N=C(\C)CN1CCN(c2nc(=O)c3cc(C(F)(F)F)cc([N+](=O)[O-])c3s2)CC1 | 0.037 (≈ 0.0831 µM) | – |
| CON=C1CCC(CN2CCN(c3nc(=O)c4cc(C(F)(F)F)cc([N+](=O)[O-])c4s3)[C@H](C)C2)CC1 (stereo not given in full) | 0.023 (≈ 0.0448 µM) | – |
| CCON=C1CC(CN2C(C)CN(c3nc(=O)c4cc(C(F)(F)F)cc([N+](=O)[O-])c4s3)CC2C)C1 (stereo not given) | 0.056 (≈ 0.109 µM) | – |
| CCON=C1CCC(CN2CCN(c3nc(=O)c4cc(C(F)(F)F)cc([N+](=O)[O-])c4s3)C[C@@H]2C)CC1 (stereo not given in full) | < 0.016 | > 64 |
